Screening results deposited in PubChem BioAssay by several laboratories.
PvdQ inh: P. aeruginosa PvdQ acylase inhibition | purified PvdQ acylase, fluorescence plate reader | inhibition, % at 10 µM | 340,000 compounds, 0.063% hits | AID 488965; in the data active = inhibition above about 30%, passing the limit was not always enough;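 note: 0% = vehicle neutral wells and 100% = reference inhibitor wells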
ERp5 block: inhibitors of human ERp5; inhibition, % at 9.99 µM; Q15084; 350,000 compounds, 0.05% hits; ERp5 insulin aggregation, absorbance 650 nm, 90 min; AID 651711;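 active = mean replicate inhibition above about 25%, with every replicate also reaching it, limit read from the data, passing the limit was not always enough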
IMP-1 inhibitor: blocks Pseudomonas aeruginosa IMP-1 metallo-beta-lactamase; purified IMP-1, nitrocefin hydrolysis, epi-absorbance fluorescence; inhibition, % at 5.6 µM; 290,000 compounds, 0.45% hits; AID 1556;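 active = inhibition above the mean plus 3 SD of all compounds in the same screening run, cut at about 4.5% in these data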;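 note: 0% = IMP-1 with DMSO and 100% = DMSO wells lacking enzyme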
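System: Purified recombinant IMP-1 metallo-beta-lactamase enzyme | Measured by: Fluorescence quenching readout, ex 480/em 530 nm | Replication: Singlicate | Incubation: 15 min preincubation plus 25 min reaction at 25 °C | Evaluation: Percent inhibition from optical density relative to buffer-blank wells | Benchmarks: DMSO with and without IMP-1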
VIM-2 inh: inhibitors of Pseudomonas aeruginosa VIM-2 metallo-beta-lactamase. purified VIM-2, nitrocefin hydrolysis, epi-absorbance fluorescence. inhibition, % at 5.6 µM. 290,000 compounds, 0.89% hits;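 active = inhibition above the mean of all tested compounds plus 3 SD, cutoff set per screening run, cut at about 7.5% in these data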;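 note: red hydrolysis product quenches plate fluorescence so inhibitors raise well fluorescence; 0% = enzyme with DMSO and 100% = DMSO without enzyme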
PDI turbidity: PDI (human) enzyme inhibition; P07237; inhibition, % at 10 µM; 350,000 compounds, 0.052% hits; PDI insulin aggregation turbidity, A650, 90 min; AID 588391;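 active = mean inhibition across replicates of 30% or more, whatever share of single replicates reach that level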
PglD inh: PglD (C. jejuni) enzyme inhibition | 360,000 compounds, 0.098% hits | purified PglD enzyme, DTNB colorimetric CoA detection | inhibition, % at 12.5 µM; in the data active = inhibition above about 16%, passing the limit was not always enough
VIM-2 inh confirm: VIM-2 inhibition, confirmation assay. inhibition, % at 5.6 µM. shares compounds with IMP-1 inhibitor. 200 compounds, 73% hits. purified VIM-2 enzyme, nitrocefin absorbance. AID 1860; in the data active = inhibition above about 8%;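 note: 0% = enzyme with vehicle and 100% = no enzyme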
TEM-1 inh 2: blocks E. coli TEM-1 beta-lactamase, VIM-2 IMP-1 counter-screen; AID 2184; shares compounds with IMP-1 inhibitor; inhibition, % at 5.6 µM; nitrocefin absorbance inhibition; 200 compounds, 50% hits; in the data active = inhibition above about 0.66%
Target sequence (P62593 whole entry, looked up): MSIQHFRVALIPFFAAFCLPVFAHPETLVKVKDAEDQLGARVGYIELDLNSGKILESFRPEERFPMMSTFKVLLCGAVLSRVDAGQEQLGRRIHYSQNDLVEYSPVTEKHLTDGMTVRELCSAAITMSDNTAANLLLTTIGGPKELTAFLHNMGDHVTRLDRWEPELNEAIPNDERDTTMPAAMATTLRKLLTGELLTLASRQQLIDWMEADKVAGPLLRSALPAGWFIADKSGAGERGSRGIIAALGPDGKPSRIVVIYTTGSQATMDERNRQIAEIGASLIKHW
IMP-1 confirm: confirmation of P. aeruginosa IMP-1 metallo-beta-lactamase inhibitors. shares compounds with IMP-1 inhibitor. purified IMP-1 enzyme, absorbance substrate hydrolysis. inhibition, % at 5.6 µM. 200 compounds, 60% hits. AID 2189; in the data active = inhibition above about 4.9%;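 note: 0% = enzyme with vehicle and 100% = vehicle without enzyme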
* marks the source's active call; other numbers are inactive results. In the library only some 1% were active in any assay of this set; here they are far more common.

For O=C1CCN2C=Nc3cccc4ccc1c2c34 the results were PvdQ inh 10, IMP-1 inhibitor 12*, VIM-2 inh 12*, PDI turbidity 11, PglD inh -23, VIM-2 inh confirm 32*, TEM-1 inh 2 28* and IMP-1 confirm 24*.
For Cc1c(C(=O)O)cccc1-c1ccc(/C=N/n2cnnc2)o1 the results were PvdQ inh 1, ERp5 block 4, IMP-1 inhibitor -3, VIM-2 inh -1, PDI turbidity 5 and PglD inh 7.
N#C[C@H]1[C@H](c2ccccc2C2=CCCC2)[C@@H](CO)N1C(=O)CN1CCOCC1 was read as ERp5 block 3.
For CC1CCN(C(=O)CSc2nnc(CNC(=O)COc3ccc(Cl)cc3)o2)CC1 the results were PvdQ inh -15, IMP-1 inhibitor 35*, VIM-2 inh 7, PDI turbidity -5, PglD inh -1, VIM-2 inh confirm 1, TEM-1 inh 2 -1 and IMP-1 confirm -1.
Screening O=C(C[C@H]1C=C[C@H](NC(=O)c2ccccc2)[C@H](CO)O1)NCc1ccncn1 returned ERp5 block -2 and PglD inh 2.
`CN1C(=O)/C(=C\c2ccc(N(C)C)cc2)OC1=S` gave PvdQ inh 8, ERp5 block 4, IMP-1 inhibitor 9.5*, VIM-2 inh 8.0*, PDI turbidity 4, PglD inh -1, VIM-2 inh confirm 8.3*, TEM-1 inh 2 18* and IMP-1 confirm 6.1*.
CCOC(=O)c1nnn2c1nc(SCC(C)=O)c1ccccc12 was read as ERp5 block 7, IMP-1 inhibitor -2, VIM-2 inh 7, PDI turbidity 0 and PglD inh 4.
For C[C@@H]1CN([C@H](C)CO)C(=O)c2cc(NS(C)(=O)=O)ccc2O[C@H]1CN(C)S(=O)(=O)c1cn(C)cn1 the results were ERp5 block 0 and PglD inh -2.
Screening CC(C)N1CCc2c(sc(NC(=O)c3nc4ccccc4s3)c2C(N)=O)C1 returned PvdQ inh -7, ERp5 block -4, IMP-1 inhibitor -3, VIM-2 inh -1 and PDI turbidity 5.
`CCC(=O)N1[C@H](C#N)[C@H](c2ccccc2-c2cccc(C)c2)[C@@H]1CO` gave ERp5 block 0.
For c1coc(-c2nnc3sc(Cc4cccs4)nn23)c1 the results were PvdQ inh 2, IMP-1 inhibitor -4, VIM-2 inh 2, PDI turbidity -12 and PglD inh -4.
`O=C(O)c1cc(-c2cccnc2)nc2ccc(Br)cc12` gave PvdQ inh -16, ERp5 block -3, IMP-1 inhibitor -1, VIM-2 inh -1, PDI turbidity 3 and PglD inh 1.
Screening COc1cccc(/C=C2\Sc3ccc(C(=O)NCc4cccnc4)cc3N(C)C2=O)c1 returned PvdQ inh -13, ERp5 block 6, IMP-1 inhibitor -1, VIM-2 inh 0 and PDI turbidity 0.
CCCNC(=O)N(C)C[C@H]1Oc2ncc(C#CC3(O)CCCC3)cc2C(=O)N([C@H](C)CO)C[C@H]1C was read as ERp5 block 0 and PglD inh 1.
Screening O=C1/C(=C/c2cccnc2)SC(=S)N1c1ccc(O)cc1 returned PvdQ inh -7, ERp5 block 10, IMP-1 inhibitor 6.0*, VIM-2 inh 9.2*, PDI turbidity 11, PglD inh 7, VIM-2 inh confirm 11*, TEM-1 inh 2 -3 and IMP-1 confirm -2.
CCc1cc(=O)oc2cc(C)c(CN3CCCCC3)c(O)c12 was read as PvdQ inh 13, IMP-1 inhibitor 19*, VIM-2 inh 13*, PDI turbidity -9, PglD inh -2, VIM-2 inh confirm 4, TEM-1 inh 2 -5 and IMP-1 confirm -1.
